In ChEMBL document CHEMBL4373701, “Semisynthetic Derivatives of Fradcarbazole A and Their Cytotoxicity against Acute Myeloid Leukemia Cell Lines” (J Nat Prod, 2019) one finds IC50 and Activity data, which are given here for 15 compounds.

SMILES strings stand for the structures. Activity calls are given as the source filed them. The rule behind the calls is not given here. Where only a bound is given, the exact number is not on record here.

Assay [1] deals with HL-60. Kind of assay: Antiproliferative activity against human HL60 cells measured after 72 hrs by Celltiter-Glo assay. The note with it: HL-60, 72 h. Format: functional, cell-based. A general note: In ATP-based viability assays light output follows the ATP content of the culture.
The test system of assay [2] is MV4-11. The experiment in a line: Antiproliferative activity against human MV4-11 cells measured after 72 hrs by Celltiter-Glo assay. The note with it: MV4-11, 72 h. The format is functional, cell-based.
Assay [3] relates to PBMC. Kind of assay: Cytotoxicity against human PBMC cells measured after 72 hrs by Celltiter-Glo assay. The format is ADME, cell-based.
Assay [4] concerns K562. The experiment in a line: Antiproliferative activity against human K562 cells measured after 72 hrs by Celltiter-Glo assay. The format is functional, cell-based. As to conditions: K562, 72 h.
Assay [5] concerns MV4-11. Kind of assay: Cell cycle arrest in human MV4-11 cells assessed as accumulation at S phase at 0.6 uM after 24 hrs by propidium iodide/RNase A staining based FACScalibur flow cytometry analysis (reference value: 29.92 %). The format is functional. For orientation: A flow cytometer gives signals particle by particle.
Assay [6] deals with MV4-11. The experiment in a line: Cell cycle arrest in human MV4-11 cells assessed as accumulation at G0/G1 phase at 0.6 uM after 24 hrs by propidium iodide/RNase A staining based FACScalibur flow cytometry analysis (reference value: 50.04 %). Format: functional.
Assay [7] concerns MV4-11. The experiment in a line: Cell cycle arrest in human MV4-11 cells assessed as accumulation at S phase at 0.3 uM after 24 hrs by propidium iodide/RNase A staining based FACScalibur flow cytometry analysis (reference value: 29.92 %). Format: functional.
Assay [8] relates to MV4-11. Kind of assay: Cell cycle arrest in human MV4-11 cells assessed as accumulation at G2/M phase at 0.6 uM after 24 hrs by propidium iodide/RNase A staining based FACScalibur flow cytometry analysis (reference value: 10.58 %). Format: functional.
In assay [9] the test system is MV4-11. Kind of assay: Cell cycle arrest in human MV4-11 cells assessed as accumulation at G2/M phase at 0.15 uM after 24 hrs by propidium iodide/RNase A staining based FACScalibur flow cytometry analysis (reference value: 10.58 %). Format: functional.
Assay [10] concerns MV4-11. The experiment in a line: Cell cycle arrest in human MV4-11 cells assessed as accumulation at S phase at 0.15 uM after 24 hrs by propidium iodide/RNase A staining based FACScalibur flow cytometry analysis (reference value: 29.92 %). The format is functional.
Assay [11] relates to MV4-11. Kind of assay: Induction of apoptotic cell death in human MV4-11 cells at 0.3 uM after 24 hrs by DAPI-based TUNEL assay. The format is functional. Put shortly:
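MV4-11 cells held at 0.3 μM for 24 h, then processed with a one-step TUNEL kit. DNA counterstained with DAPI. Green apoptotic cells seen by fluorescence microscopy, excitation 450−500 nm, emission 515−565 nm.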

Assay [12] deals with MV4-11. Kind of assay: Induction of apoptosis in human MV4-11 cells assessed as decrease in FLT3 expression after 24 hrs by Western blot analysis. The format is functional, cell-based. An outline of the steps:
(§1)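 MV4-11 cells (RPMI-1640, 10% FBS, 37 °C, 5% CO2) exposed 24 h to 0.15, 0.3 or 0.6 μM. Lysed in RIPA buffer, protein measured by BCA, 40 μg run on SDS-PAGE and blotted to nitrocellulose. Primary antibodies overnight at 4 °C, HRP anti-rabbit IgG secondary 1 h at rt. Bands detected by ECL.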
(In western blotting, separated proteins are transferred to a membrane and probed.)

Assay [13] relates to MV4-11. The experiment in a line: Induction of apoptosis in human MV4-11 cells assessed as decrease in phosphorylated-FLT3 expression after 24 hrs by Western blot analysis. Format: functional, cell-based. Put shortly: as §1
For assay [14], the system named is MV4-11. The experiment in a line: Induction of apoptosis in human MV4-11 cells assessed as decrease in c-kit expression after 24 hrs by Western blot analysis. Format: functional, cell-based. An outline of the steps:
as §1

Assay [15] relates to MV4-11. The experiment in a line: Cell cycle arrest in human MV4-11 cells assessed as accumulation at G0/G1 phase at 0.15 uM after 24 hrs by propidium iodide/RNase A staining based FACScalibur flow cytometry analysis (reference value: 50.04 %). Format: functional.
For assay [16], the system named is MV4-11. The experiment in a line: Cell cycel arrest in human MV4-11 cells assessed as decrease in CDK2 expression at 0.15 to 0.6 uM after 24 hrs by Western blot analysis. The format is functional, cell-based. An outline of the steps:
as §1

Assay [17] relates to MV4-11. Kind of assay: Cell cycle arrest in human MV4-11 cells assessed as accumulation at G2/M phase at 0.3 uM after 24 hrs by propidium iodide/RNase A staining based FACScalibur flow cytometry analysis (reference value: 10.58 %). Format: functional.
Assay [18] has as its system MV4-11. The experiment in a line: Cell cycle arrest in human MV4-11 cells assessed as accumulation at G0/G1 phase at 0.3 uM after 24 hrs by propidium iodide/RNase A staining based FACScalibur flow cytometry analysis (reference value: 50.04 %). Format: functional.

As to `CO[C@@H]1[C@H](N(C)c2ncc(-c3c[nH]c4ccccc34)s2)C[C@H]2O[C@]1(C)n1c3ccccc3c3c4c(c5c6ccccc6n2c5c31)C(=O)NC4`, the IC50 is > 10 µM in assay [1], 0.4 µM in [2], > 10 µM in assay [3] and > 10 µM in assay [4].

In the case of `CO[C@@H]1[C@H](N(C)c2ncc(-c3c[nH]c4ccc(Cl)cc34)s2)C[C@H]2O[C@]1(C)n1c3ccccc3c3c4c(c5c6cc(Cl)ccc6n2c5c31)C(=O)NC4`, the IC50 was > 10 µM in assay [1], 0.59 µM in assay [2], > 10 µM in assay [3] and > 10 µM in assay [4].

Regarding `CO[C@@H]1[C@H](N(C)c2ncc(-c3c[nH]c4ccccc34)s2)C[C@H]2O[C@]1(C)n1c3ccccc3c3c4c(c5c6cc(Cl)ccc6n2c5c31)C(=O)NC4`, the IC50 in [1] is > 10 µM; in [2], 0.56 µM; in [3], > 10 µM; in [4] it was > 10 µM.

With `CO[C@@H]1[C@H](N(C)c2ncc(-c3c[nH]c4ccc(Br)cc34)s2)C[C@H]2O[C@]1(C)n1c3ccccc3c3c4c(c5c6ccccc6n2c5c31)C(=O)NC4`, the IC50 was > 10 µM in assay [1], 0.41 µM in assay [2], > 10 µM in [3] and > 10 µM in assay [4].

Turning to `COc1ccc2[nH]cc(-c3cnc(N(C)[C@@H]4C[C@H]5O[C@@](C)([C@@H]4OC)n4c6ccccc6c6c7c(c8c9ccccc9n5c8c64)C(=O)NC7)s3)c2c1`, the IC50 in [1] is > 10 µM; in [2], 0.36 µM; in assay [3], > 10 µM; in [4], > 10 µM.

As for `CO[C@@H]1[C@H](N(C)c2ncc(-c3c[nH]c4ccc(F)cc34)s2)C[C@H]2O[C@]1(C)n1c3ccccc3c3c4c(c5c6ccccc6n2c5c31)C(=O)NC4`, the half-inhibitory concentration (IC50) in assay [1] was > 10 µM; in [2], 0.51 µM; in [3], > 10 µM; in assay [4] it was > 10 µM.

Turning to `CO[C@@H]1[C@H](N(C)c2ncc(-c3c[nH]c4ccc(F)cc34)s2)C[C@H]2O[C@]1(C)n1c3ccccc3c3c4c(c5c6cc(Br)ccc6n2c5c31)C(=O)NC4`, the IC50 in assay [1] was > 10 µM; in assay [2] it was 0.96 µM; in assay [3], > 10 µM; in assay [4], > 10 µM.

Turning to `CO[C@@H]1[C@H](N(C)c2ncc(-c3c[nH]c4ccc(Cl)cc34)s2)C[C@H]2O[C@]1(C)n1c3ccccc3c3c4c(c5c6cc(Br)ccc6n2c5c31)C(=O)NC4`, the concentration for half-maximal inhibition (IC50) was > 10 µM in assay [1], 0.7 µM in assay [2], > 10 µM in assay [3] and > 10 µM in assay [4].

As to `COc1ccc2[nH]cc(-c3cnc(N(C)[C@@H]4C[C@H]5O[C@@](C)([C@@H]4OC)n4c6ccccc6c6c7c(c8c9cc(Cl)ccc9n5c8c64)C(=O)NC7)s3)c2c1`, the half-inhibitory concentration (IC50) in assay [1] is > 10 µM; in assay [2], 0.44 µM; in assay [3], > 10 µM; in [4], > 10 µM.

Regarding `CO[C@@H]1[C@H](N(C)c2ncc(-c3c[nH]c4ccc(F)cc34)s2)C[C@H]2O[C@]1(C)n1c3ccccc3c3c4c(c5c6cc(Cl)ccc6n2c5c31)C(=O)NC4`, the Activity stood at 10.18% in assay [5]; 87.75% in assay [6]; 9.23% in [7]; 0.45% in assay [8]; 10.04% in assay [9]; 20.19% in [10]. For the same compound, the Activity entry in [12] is “Dose-dependent effect”; in assay [13], “Dose-dependent effect”; in [14] it was “Dose-dependent effect”; in assay [15] it was 60.59%; in assay [17], 6.6%; in assay [18] it was 72.68%. In addition, the half-inhibitory concentration (IC50) in assay [1] is > 10 µM; in assay [2] it was 0.32 µM; in assay [3], > 10 µM; in assay [4], > 10 µM. Further, the outcome in assay [11] and in assay [16] was Active.

`CO[C@@H]1[C@H](N(C)c2ncc(-c3c[nH]c4ccc(Cl)cc34)s2)C[C@H]2O[C@]1(C)n1c3ccccc3c3c4c(c5c6ccccc6n2c5c31)C(=O)NC4`: the 50% inhibitory concentration (IC50) in assay [1] was > 10 µM; in assay [2], 0.42 µM; in assay [3], > 10 µM; in assay [4], > 10 µM.

For the compound `COc1ccc2[nH]cc(-c3cnc(N(C)[C@@H]4C[C@H]5O[C@@](C)([C@@H]4OC)n4c6ccccc6c6c7c(c8c9cc(Br)ccc9n5c8c64)C(=O)NC7)s3)c2c1`, the IC50 in assay [1] is > 10 µM; in [2], 0.51 µM; in assay [3], > 10 µM; in assay [4], > 10 µM.

Regarding `CO[C@@H]1[C@H](N(C)c2ncc(-c3c[nH]c4ccccc34)s2)C[C@H]2O[C@]1(C)n1c3ccccc3c3c4c(c5c6cc(Br)ccc6n2c5c31)C(=O)NC4`, the half-maximal inhibitory concentration (IC50) is > 10 µM in [1], 0.36 µM in [2], > 10 µM in assay [3] and > 10 µM in assay [4].

In the case of `CO[C@@H]1[C@H](N(C)c2ncc(-c3c[nH]c4ccc(Br)cc34)s2)C[C@H]2O[C@]1(C)n1c3ccccc3c3c4c(c5c6cc(Cl)ccc6n2c5c31)C(=O)NC4`, the IC50 in assay [1] was > 10 µM; in [2], 0.43 µM; in assay [3] it was > 10 µM; in [4], > 10 µM.

On to `CO[C@@H]1[C@H](N(C)c2ncc(-c3c[nH]c4ccc(Br)cc34)s2)C[C@H]2O[C@]1(C)n1c3ccccc3c3c4c(c5c6cc(Br)ccc6n2c5c31)C(=O)NC4`, for which the IC50 is > 10 µM in assay [1], 0.39 µM in assay [2], > 10 µM in [3] and > 10 µM in assay [4].

For orientation: IC50 means the concentration needed to halve the response being measured. A lower IC50 goes with greater potency in that assay.
